Results pooled from the literature.
Target: Calcium/calmodulin-dependent protein kinase type II subunit delta (CAMK2D, Homo sapiens, UniProt Q13557)

Structure (SMILES)	assay	setting	endpoint	result
Cc1sc(C(=O)NC2COC2)cc1-n1cc(NC(=O)Nc2c(F)cccc2Cl)cn1	enzyme activity, inhibitor	10 µM	remaining activity	91.3%
c1ccc(CNc2nc(N3CCOc4ccccc43)nc3c2CCCC3)cc1	target engagement in cells, inhibitor, chemoproteomics	20 mM	inhibition	-17.7%
CCN(CC)CCNC(=O)c1c(C)[nH]c(/C=C2\C(=O)Nc3ccc(F)cc32)c1C	enzyme activity, inhibitor	10 µM	inhibition	96%
O=C(NCc1ncc(C(F)(F)F)cc1Cl)c1ccc2c(c1)C1(CCS(=O)(=O)CC1)[C@H](C1CC1)N2S(=O)(=O)c1ccc(F)cc1	cell-free assay, competition with immobilised ligand	1 µM	remaining binding	100%
C[C@@H]1CCN(C(=O)CC#N)C[C@@H]1N(C)c1ncnc2[nH]ccc12	cell-free assay	0.5 µM	remaining signal	98.2%
CC1=C(C#N)[C@@H](c2ccc3[nH]nc(C)c3c2)C(C#N)=C(c2ccc(Cl)cc2)N1	cell-free assay, competition with immobilised ligand	1 µM	remaining binding	82.1%
CNC(=O)c1cc(Oc2ccc(NC(=O)Nc3ccc(Cl)c(C(F)(F)F)c3)cc2)ccn1	enzyme activity, inhibitor	0.3 µM	inhibition	56%
CC(C)(O)c1cncc(-c2nc3ccc(F)cc3n2C2CC2)c1	cell-free assay, competition with immobilised ligand	1 µM	remaining binding	100%
CCCOc1ccc(OC)c(F)c1C(=O)c1ccc(C(=O)N[C@@H]2CNC[C@H]2NC(=O)c2ccc3[nH]ncc3c2)cc1	enzyme activity, inhibitor	10 µM	remaining activity	53%
NS(=O)(=O)c1cc(NC(=O)C2(c3ccccc3Cl)CC2)ccc1Oc1cccc(Cl)c1	cell-free assay, competition with immobilised ligand	1 µM	remaining binding	100%
CC(C)c1ccc(NC(=O)c2cccs2)c(-c2nc3ccccc3[nH]c2=O)c1	enzyme activity, inhibitor	1 µM	activity vs control	102%
COc1cc2ncnc(Nc3ccc(Oc4ccccc4)c(C)c3C)c2cc1OC	enzyme activity, inhibitor	1 µM	inhibition	2%
CC(C)(C)c1nc2c(s1)c1nc(N)ncc1c1ccc(NS(=O)(=O)c3c(F)cccc3F)c(F)c12	enzyme activity, inhibitor, radiometric	1 µM	remaining activity	96%
COc1cc(Nc2c(C#N)cnc3cc(OCCCN4CCN(C)CC4)c(OC)cc23)c(Cl)cc1Cl	cell-free assay	0.5 µM	remaining signal	94.6%
COc1cccc(CNC(=O)c2nc3scc(COCc4ccc(C(=O)O)cc4)c3c(=O)[nH]2)c1	cell-free assay, competition with immobilised ligand	1 µM	remaining binding	100%
CCCS(=O)(=O)Nc1ccc(F)c(C(=O)c2c[nH]c3ncc(-c4ccc(Cl)cc4)cc23)c1F	enzyme activity, inhibitor	1 µM	inhibition	< 10%
NS(=O)(=O)c1cc(NC(=O)Cc2ccccc2)ccc1Oc1cccc(Cl)c1	cell-free assay, competition with immobilised ligand	1 µM	remaining binding	97%
C#Cc1cccc(Nc2ncnc3cc(OCCOC)c(OCCOC)cc23)c1	cell-free assay	0.5 µM	remaining signal	95.1%
Nc1ncnc2occ(-c3ccc(NC(=O)Nc4cc(C(F)(F)F)ccc4F)cc3)c12	cell-free assay, inhibitor	20 µM	remaining signal	94%
